Experimental findings from ChEMBL document CHEMBL1142071, “Coproduction of novel 16S rRNA methylase RmtD and metallo-beta-lactamase SPM-1 in a panresistant Pseudomonas aeruginosa isolate from Brazil” (2007) are described below.

Values after ≈ are worked out from the molar mass of the structure shown.

Holding throughout (format): functional
One experiment deals with Pseudomonas aeruginosa. The experiment is described as follows: Antimicrobial activity against Pseudomonas aeruginosa PA0905. An outline of the steps:
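The clinical urine isolate was collected in 2005 in Sorocaba, Brazil. Aminoglycoside MICs were determined by CLSI agar dilution, with E. coli ATCC 25922 as the control strain. β-Lactam, ciprofloxacin and colistin MICs were determined by Etest.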

Experiment [1] has as its system Escherichia coli. Briefly: Antimicrobial activity against Escherichia coli XL1-Blue pPA95S29. An outline of the steps:
(§1)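 Aminoglycoside MICs were determined by CLSI agar dilution, with E. coli ATCC 25922 as the control strain. The host was E. coli XL1-Blue carrying pBluescript II SK(+), either as vector alone or as a ligated Sau3AI partial digest of the cloned resistance plasmid. Transformants were selected on LB agar with 50 μg/ml ampicillin plus 10 μg/ml amikacin.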

The test system of experiment [2] is Escherichia coli. Briefly: Antimicrobial activity against Escherichia coli XL1-Blue [pBluescript 2 SK(+). An outline of the steps: as §1

Take `C[C@@H](O)[C@H]1C(=O)N2C(C(=O)O)=C(SCCNC=N)C[C@H]12` [IMIPENEM ANHYDROUS]: the MIC with Pseudomonas aeruginosa is more than 32 µg/mL.
As for `NC[C@@H]1O[C@H](O[C@H]2[C@@H](O)[C@H](O[C@@H]3[C@@H](O)[C@H](N)C[C@H](N)[C@H]3O[C@H]3O[C@H](CN)[C@@H](O)[C@H](O)[C@H]3N)O[C@@H]2CO)[C@H](N)[C@@H](O)[C@@H]1O` [FRAMYCETIN], the figures for the minimal inhibitory concentration (MIC) against Escherichia coli [1], in the experiment with Pseudomonas aeruginosa and against Escherichia coli [2] were 0.12 µg/mL (≈ 0.195 µM), 64 µg/mL (≈ 104 µM) and 0.12 µg/mL (≈ 0.195 µM), respectively.
On to `NCC[C@H](O)C(=O)N[C@@H]1C[C@H](N)[C@@H](O[C@H]2O[C@H](CN)[C@@H](O)[C@H](O)[C@H]2O)[C@H](O)[C@H]1O[C@H]1O[C@H](CO)[C@@H](O)[C@H](N)[C@H]1O` [AMIKACIN], for which the MIC is more than 256 µg/mL against Escherichia coli [1], more than 256 µg/mL in the experiment with Pseudomonas aeruginosa and 0.5 µg/mL (≈ 0.854 µM) in the experiment with Escherichia coli [2].
The compound `CO/N=C(\C(=O)N[C@@H]1C(=O)N2C(C(=O)[O-])=C(C[N+]3(C)CCCC3)CS[C@H]12)c1csc(N)n1` [CEFEPIME] displayed an MIC against Pseudomonas aeruginosa of more than 256 µg/mL.
Same read-out and setting: to `CC(C)(O/N=C(\C(=O)N[C@@H]1C(=O)N2C(C(=O)[O-])=C(C[n+]3ccccc3)CS[C@H]12)c1csc(N)n1)C(=O)O` [CEFTAZIDIME] belongs more than 256 µg/mL; to `C[C@H]1[C@H](NC(=O)/C(=N\OC(C)(C)C(=O)O)c2csc(N)n2)C(=O)N1S(=O)(=O)O` [AZTREONAM], 8 µg/mL (≈ 18.4 µM).
`NCC[C@H](O)C(=O)N[C@@H]1C[C@H](N)[C@@H](O[C@H]2O[C@H](CN)CC[C@H]2N)[C@H](O)[C@H]1O[C@H]1O[C@H](CO)[C@@H](O)[C@H](N)[C@H]1O` [ARBEKACIN]: the MIC in the experiment with Escherichia coli [1] is more than 256 µg/mL; in the experiment on Pseudomonas aeruginosa, more than 256 µg/mL; against Escherichia coli [2], 0.25 µg/mL (≈ 0.452 µM).
`CN[C@@H]1[C@@H](O[C@H]2O[C@H](CO)[C@@H](N)[C@H](O)[C@H]2O)OC2C[C@@H](N)[C@@H](O[C@H]3[C@H](O)[C@@H](O)[C@H](N)C[C@@H]3N)OC2[C@@H]1O` (some centres undefined) [APRAMYCIN]: the MIC against Escherichia coli [1] worked out at 2 µg/mL (≈ 3.71 µM); against Pseudomonas aeruginosa, 32 µg/mL (≈ 59.3 µM); with Escherichia coli [2], 2 µg/mL (≈ 3.71 µM).
For `O=C(O)c1cn(C2CC2)c2cc(N3CCNCC3)c(F)cc2c1=O` [CIPROFLOXACIN], the minimum inhibitory concentration (MIC) with Pseudomonas aeruginosa was more than 32 µg/mL.
As to `CN[C@@H]1[C@H](O[C@H]2[C@H](O[C@H]3[C@H](O)[C@@H](O)[C@H](N=C(N)N)[C@@H](O)[C@@H]3N=C(N)N)O[C@@H](C)[C@]2(O)C=O)O[C@@H](CO)[C@H](O)[C@H]1O` [STREPTOMYCIN], the MIC against Escherichia coli [1] worked out at 1 µg/mL (≈ 1.72 µM); in the experiment with Pseudomonas aeruginosa, 128 µg/mL (≈ 220 µM); against Escherichia coli [2], 0.5 µg/mL (≈ 0.86 µM).
In the experiment with Pseudomonas aeruginosa, `C[C@@H](O)[C@H]1C(=O)N2C(C(=O)O)=C(S[C@@H]3CN[C@H](C(=O)N(C)C)C3)[C@H](C)[C@H]12` [MEROPENEM] returned an MIC of more than 32 µg/mL.
Consider `NC[C@H]1O[C@H](O[C@H]2[C@H](O)[C@@H](O[C@H]3O[C@H](CO)[C@@H](O)[C@H](N)[C@H]3O)[C@H](N)C[C@@H]2N)[C@H](N)C[C@@H]1O` [TOBRAMYCIN], for which the MIC with Escherichia coli [1] came to 64 µg/mL (≈ 137 µM); against Pseudomonas aeruginosa, 256 µg/mL (≈ 548 µM); in the experiment on Escherichia coli [2] it was 0.06 µg/mL (≈ 0.128 µM).
